{
  "source": "ChEMBL document CHEMBL4138082",
  "about": "(Eur J Med Chem, 2017)",
  "key": {"HepG2 [1]": {"system": "HepG2", "test": "Cell cycle arrest in human HepG2 cells assessed as G1 phase accumulation at 0.0625 uM after 48 hrs by propidium iodide staining based flow cytometry (reference value: 32.74%)", "format": "functional", "how_it_was_run": "(§1)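 HepG-2 cells were plated and grown 24 h at 37 °C, then treated 48 h at 0, 0.0625, 0.125 or 0.25 µM, with 0.1% DMSO as control. Cells were fixed overnight in 70% ethanol at 4 °C, treated with RNase A and stained with propidium iodide. DNA content was measured by flow cytometry to give cell-cycle phase distribution.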"}, "[2]": {"test": "Drug metabolism in human L02 cells assessed as NO release by measuring nitrite formation at 100 uM after 1 hr by Griess assay", "format": "ADME, cell-based", "conditions": "l02, 1 h", "how_it_was_run": "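HepG-2 or L-02 cells were exposed to 100 µM of each compound for 60 min and then harvested. Lysates were mixed with Griess reagent for 10 min at 37 °C and absorbance was read at 550 nm. NO release is expressed as nitrite, reported as mean ± SD of three independent experiments.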"}, "HepG2 [3]": {"system": "HepG2", "test": "Cell cycle arrest in human HepG2 cells assessed as S phase accumulation at 0.125 uM after 48 hrs by propidium iodide staining based flow cytometry (reference value: 43.88%)", "format": "functional", "how_it_was_run": "as §1"}, "HepG2 [4]": {"system": "HepG2", "test": "Cell cycle arrest in human HepG2 cells assessed as G1 phase accumulation at 0.25 uM after 48 hrs by propidium iodide staining based flow cytometry (reference value: 32.74%)", "format": "functional", "how_it_was_run": "as §1"}, "HepG2 [5]": {"system": "HepG2", "test": "Cell cycle arrest in human HepG2 cells assessed as G2 phase accumulation at 0.25 uM after 48 hrs by propidium iodide staining based flow cytometry (reference value: 23.38%)", "format": "functional", "how_it_was_run": "as §1"}, "HepG2 [6]": {"system": "HepG2", "test": "Cell cycle arrest in human HepG2 cells assessed as G2 phase accumulation at 0.0625 uM after 48 hrs in presence of hemoglobin by propidium iodide staining based flow cytometry (reference value: 10.67%)", "format": "functional"}, "HepG2 [7]": {"system": "HepG2", "test": "Cell cycle arrest in human HepG2 cells assessed as G2 phase accumulation at 0.125 uM after 48 hrs in presence of hemoglobin by propidium iodide staining based flow cytometry (reference value: 10.67%)", "format": "functional"}, "HepG2 [8]": {"system": "HepG2", "test": "Induction of apoptosis in human HepG2 cells assessed as chromatin condensation at 0.0625 to 0.25 uM measured after 48 hrs by Hoechst 33258 staining based fluorescent microscopic analysis", "format": "functional, cell-based", "how_it_was_run": "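After 48 h exposure to 0.0625, 0.125 or 0.25 µM, or to 0.1% DMSO vehicle, HepG-2 cells were stained with Hoechst 33258. Nuclear morphology, including chromatin condensation and fragmentation, was inspected by fluorescence microscopy.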"}, "HepG2 [9]": {"system": "HepG2", "test": "Induction of apoptosis in human HepG2 cells assessed as nuclear fragmentation at 0.0625 to 0.25 uM measured after 48 hrs by Hoechst 33258 staining based fluorescent microscopic analysis", "format": "functional, cell-based"}, "HepG2 [10]": {"system": "HepG2", "test": "Induction of apoptosis in human HepG2 cells assessed as late apoptotic cells at 0.0625 uM after 48 hrs by […] based flow cytometry (reference value: 3.36%)", "format": "functional"}, "HepG2 [11]": {"system": "HepG2", "test": "Induction of apoptosis in human HepG2 cells assessed as necrotic cells at 0.0625 uM after 48 hrs by Annexin V-APC/7-AAD staining based flow cytometry (reference value: 2.40%)", "format": "functional"}, "HepG2 [12]": {"system": "HepG2", "test": "Induction of apoptosis in human HepG2 cells assessed as late apoptotic cells at 0.125 uM after 48 hrs by […] (reference value: 3.36%)", "format": "functional"}, "HepG2 [13]": {"system": "HepG2", "test": "Induction of apoptosis in human HepG2 cells assessed as necrotic cells at 0.125 uM after 48 hrs by Annexin V-APC/7-AAD staining based flow cytometry (reference value: 2.40%)", "format": "functional"}, "HepG2 [14]": {"system": "HepG2", "test": "Induction of apoptosis in human HepG2 cells assessed as viable cells at 0.25 uM after 48 hrs by Annexin V-APC/7-AAD staining based flow cytometry (reference value: 91.07%)", "format": "functional", "conditions": "HepG2, 48 h, read-out: Activity"}, "HepG2 [15]": {"system": "HepG2", "test": "Induction of apoptosis in human HepG2 cells assessed as late apoptotic cells at 0.0625 uM after 48 hrs in presence of hemoglobin by Annexin V-APC/7-AAD staining based flow cytometry (reference value: 3.36%)", "format": "functional"}, "HepG2 [16]": {"system": "HepG2", "test": "Induction of apoptosis in human HepG2 cells assessed as early apoptotic cells at 0.125 uM after 48 hrs in presence of hemoglobin by Annexin V-APC/7-AAD staining based flow cytometry (reference value: 3.18%)", "format": "functional"}, "HepG2 [17]": {"system": "HepG2", "test": "Induction of apoptosis in human HepG2 cells after 48 hrs by […]", "format": "functional, cell-based"}, "HepG2 [18]": {"system": "HepG2", "test": "Induction of apoptosis in human HepG2 cells assessed as cell population with intact mitochondrial membrane potential at 0.125 uM measured after 48 hrs by JC-1 staining based flow cytometry (reference value: 98.51%)", "format": "functional", "how_it_was_run": "(§2)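 HepG-2 cells were exposed 48 h to 0.0625, 0.125 or 0.25 µM or to vehicle, then washed in PBS and stained with JC-1 in the dark. Red aggregate versus green monomer fluorescence was measured by flow cytometry to give the percentages of cells with healthy versus collapsed mitochondrial membrane potential.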"}, "HepG2 [19]": {"system": "HepG2", "test": "Induction of apoptosis in human HepG2 cells assessed as cell population with intact mitochondrial membrane potential at 0.25 uM measured after 48 hrs by JC-1 staining based flow cytometry (reference value: 98.51%)", "format": "functional", "how_it_was_run": "as §2"}, "HepG2 [20]": {"system": "HepG2", "test": "Induction of mitochondrial membrane potential loss in human HepG2 cells measured after 48 hrs by JC-1 staining based flow cytometry", "format": "functional, cell-based", "how_it_was_run": "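After 48 h exposure to 0.0625, 0.125 or 0.25 mM (so in the source) or vehicle, HepG-2 cells washed in PBS and stained with JC-1 in the dark. Flow cytometry scored cells with healthy (red aggregate) versus collapsed (green monomer) mitochondrial membrane potential.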"}, "HepG2 [21]": {"system": "HepG2", "test": "Downregulation of HO-1 expression in human HepG2 cells after 24 hrs by protein array assay", "format": "functional, cell-based", "how_it_was_run": "(§3)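 Lysates from HepG-2 cells treated 24 h were incubated overnight at 4 °C on a membrane array of 35 apoptosis-related proteins. A biotinylated detection antibody cocktail was then applied for 1 h at room temperature. Relative expression was read from chemiluminescent spots by densitometry.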"}, "HepG2 [22]": {"system": "HepG2", "test": "Downregulation of HO-2 expression in human HepG2 cells after 24 hrs by protein array assay", "format": "functional, cell-based", "how_it_was_run": "as §3"}, "HepG2 [23]": {"system": "HepG2", "test": "Upregulation of total Cyt c level in human HepG2 cells up to 0.25 uM after 48 hrs by Western blot method", "format": "functional, cell-based"}, "HepG2 [24]": {"system": "HepG2", "test": "Upregulation of caspase 3 level in human HepG2 cells up to 0.25 uM after 48 hrs by Western blot method", "format": "functional, cell-based"}, "HepG2 [25]": {"system": "HepG2", "test": "Downregulation of pro-caspase 3 level in human HepG2 cells up to 0.25 uM after 48 hrs by Western blot method", "format": "functional, cell-based", "how_it_was_run": "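HepG-2 cells were exposed 48 h to 0, 0.0625, 0.125 or 0.25 µM and lysed on ice for 20 min. Equal protein loads were run on 12% SDS-PAGE and transferred to PVDF. Membranes were probed overnight at 4 °C with primary antibodies, then with HRP-conjugated secondaries, and detected by ECL chemiluminescence.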"}},
  "note": "The source made the active and inactive calls. The calls are words filed in the database; no cut-off is given here.",
  "data": [
    {"smiles": "C[C@H]1CCC/C=C/[C@@H]2C[C@H](OC(=O)CCCC(=O)OCCOc3no[n+]([O-])c3S(=O)(=O)c3ccccc3)C[C@H]2[C@H](OC(=O)CCCC(=O)OCCOc2no[n+]([O-])c2S(=O)(=O)c2ccccc2)/C=C/C(=O)O1", "values": [
      {"measurement": "Activity", "setting": "HepG2 [1]", "result": 32.84, "unit": "%"},
      {"measurement": "Drug metabolism", "setting": "[2]", "result": 22.4, "unit": "µM"},
      {"measurement": "Activity", "setting": "HepG2 [3]", "result": 51.22, "unit": "%"},
      {"measurement": "Activity", "setting": "HepG2 [4]", "result": 25.17, "unit": "%"},
      {"measurement": "Activity", "setting": "HepG2 [5]", "result": 2.67, "unit": "%"},
      {"measurement": "Activity", "setting": "HepG2 [6]", "result": 7.2, "unit": "%"},
      {"measurement": "Activity", "setting": "HepG2 [7]", "result": 6.22, "unit": "%"},
      {"measurement": "Activity", "setting": "HepG2 [8]", "result": "Active"},
      {"measurement": "Activity", "setting": "HepG2 [9]", "result": "Active"},
      {"measurement": "Activity", "setting": "HepG2 [10]", "result": 11.76, "unit": "%"},
      {"measurement": "Activity", "setting": "HepG2 [11]", "result": 3, "unit": "%"},
      {"measurement": "Activity", "setting": "HepG2 [12]", "result": 21.42, "unit": "%"},
      {"measurement": "Activity", "setting": "HepG2 [13]", "result": 2.4, "unit": "%"},
      {"measurement": "viability at 0.25 µM", "setting": "HepG2 [14]", "result": 39.3, "unit": "%"},
      {"measurement": "Activity", "setting": "HepG2 [15]", "result": 6.68, "unit": "%"},
      {"measurement": "Activity", "setting": "HepG2 [16]", "result": 3.49, "unit": "%"},
      {"measurement": "Activity", "setting": "HepG2 [17]", "result": "Dose-dependent effect"},
      {"measurement": "Activity", "setting": "HepG2 [18]", "result": 64.55, "unit": "%"},
      {"measurement": "Activity", "setting": "HepG2 [19]", "result": 39.86, "unit": "%"},
      {"measurement": "Activity", "setting": "HepG2 [20]", "result": "Dose-dependent effect"},
      {"measurement": "Activity", "setting": "HepG2 [21]", "result": "Active"},
      {"measurement": "Activity", "setting": "HepG2 [22]", "result": "Active"},
      {"measurement": "Activity", "setting": "HepG2 [23]", "result": "Active"},
      {"measurement": "Activity", "setting": "HepG2 [24]", "result": "Active"},
      {"measurement": "Activity", "setting": "HepG2 [25]", "result": "Active"}
    ]}
  ]
}
